Data from ChEMBL document CHEMBL2169747, “Synthesis and biological properties of highly sequence-specific-alkylating N-methylpyrrole-N-methylimidazole polyamide conjugates” (J Med Chem, 2012).
The source made the active and inactive calls. No cut-off for these calls is given here.

What was measured:
A549 [1] = experiment: Downregulation of SEMA3E gene expression in human A549 cells at 26 nM after 12 hrs by microarray analysis relative to control; assay type: functional
Outline: (§1)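 A549 cells (RPMI-1640, 10% heat-inactivated FBS, penicillin/streptomycin, 37 °C, 5% CO2) seeded at 4 × 10^5 per 60 mm dish. Exposed 12 h to conjugate at 21, 26, 34 or 100 nM in medium with 0.1% DMSO, against 0.1% DMSO control. Whole-genome (~25 000 genes) expression profiled by microarray.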

DU-145 [2] = experiment: Antiangiogenic activity against human DU145 cells; assay type: functional, cell-based
A549 [3] = experiment: Downregulation of Q8N570 gene expression in human A549 cells at 26 nM after 12 hrs by microarray analysis relative to control; assay type: functional; outline: as §1
[4] = Cytotoxicity against human EBC1 cells assessed as cell growth inhibition after 48 hrs by microplate reader analysis; assay type: functional, cell-based; details: EBC-1, 48 h
Outline: (§2)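 Medium was RPMI-1640 for EBC-1, A549 and DU145, and DMEM for PC-3, SK-N-SH and K562. Both media had 10% heat-inactivated FBS plus penicillin/streptomycin; cells were kept at 37 °C, 5% CO2. Cells were seeded at 5000/well and given compound from DMSO stock (final 0.1% DMSO) for 48 h. Viability was read by WST-8 colorimetry, absorbance at 450 and 600 nm, and IC50 determined.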

A549 [5] = experiment: Upregulation of GADD45A gene expression in human A549 cells at 26 nM after 12 hrs by microarray analysis relative to control; assay type: functional
Outline: (§3)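 4 ×10^5 A549 cells seeded per 60 mm dish and treated 12 h with conjugate (21, 26, 34 or 100 nM) in medium; control medium contained 0.1% DMSO, with conjugates added as 0.1% DMSO solutions. Whole human genome (~25 000 genes) expression profiled by microarray against the DMSO control. A549 culture: RPMI-1640 with 10% heat-inactivated FBS, penicillin/streptomycin, 37 °C, 5% CO2.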

A549 [6] = experiment: Downregulation of PTPRK gene expression in human A549 cells at 26 nM after 12 hrs by microarray analysis relative to control; assay type: functional; outline: as §1
PC-3 = experiment: Cytotoxicity against human PC3 cells assessed as cell growth inhibition after 48 hrs by microplate reader analysis; assay type: functional, cell-based; details: PC-3, 48 h; outline: as §2
DU-145 [7] = experiment: Antitumor activity against human DU145 cells xenografted in BALB/c-nu/nu mouse assessed as effect on tumor growth at 0.50 mg/kg, ip for 14 days; assay type: functional, organism-based; design: dose 0.5 mg/kg
Outline: (§4)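 Male BALB/c-nu/nu mice, 5 weeks old, 15−22 g. Cells were implanted subcutaneously in the right subaxillary region at 3 × 10^6 cells/mouse: 50 μL for A549, 100 μL for DU145, with HBSS and Matrigel used. Mice were grouped by tumor size. The naked conjugate was given intraperitoneally once on day 0 as 20 μL at 625 μg/mL in 100% DMSO (12.5 μg/mouse). Tumor size and weight were measured every other day for 14 days. n = 7 or 8.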

A549 [8] = experiment: Antiangiogenic activity against human A549 cells; assay type: functional, cell-based
A549 [9] = experiment: Downregulation of NBEA gene expression in human A549 cells at 26 nM after 12 hrs by microarray analysis relative to control; assay type: functional
Outline: (§5)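 A549 cells, 4 × 10^5 per 60 mm dish, were exposed to conjugate for 12 h in medium with 0.1% DMSO; vehicle control was 0.1% DMSO. Whole human genome (~25 000 genes) expression was profiled by microarray and expression compared with the control.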

A549 [10] = experiment: Upregulation of SPESP1 gene expression in human A549 cells at 26 nM after 12 hrs by microarray analysis relative to control; assay type: functional; outline: as §3
A549 [11] = experiment: Upregulation of BBC3 gene expression in human A549 cells at 26 nM after 12 hrs by microarray analysis relative to control; assay type: functional; outline: as §1
SK-N-SH = experiment: Cytotoxicity against human SK-N-SH cells assessed as cell growth inhibition after 48 hrs by microplate reader analysis; assay type: functional, cell-based; outline: as §2
A549 [12] = experiment: Cytotoxicity against human A549 cells assessed as cell growth inhibition after 48 hrs by microplate reader analysis; assay type: functional, cell-based; details: A549, 48 h; outline: as §2
A549 [13] = experiment: Antitumor activity against human A549 cells xenografted in BALB/c-nu/nu mouse assessed as effect on tumor growth at 0.50 mg/kg, ip for 14 days; assay type: functional, organism-based; design: dose 0.5 mg/kg; outline: as §4
DU-145 [14] = experiment: Cytotoxicity against human DU145 cells assessed as cell growth inhibition after 48 hrs by microplate reader analysis; assay type: functional, cell-based; details: DU-145, 48 h; outline: as §2
A549 [15] = experiment: Downregulation of HIST1H2AC gene expression in human A549 cells at 26 nM after 12 hrs by microarray analysis relative to control; assay type: functional; outline: as §5
A549 [16] = experiment: Downregulation of CTTNBP2 gene expression in human A549 cells at 26 nM after 12 hrs by microarray analysis relative to control; assay type: functional; outline: as §5
K562 = experiment: Cytotoxicity against human K562 cells assessed as cell growth inhibition after 48 hrs by microplate reader analysis; assay type: functional, cell-based; details: K562, 48 h; outline: as §2
A549 [17] = experiment: Antitumor activity against human A549 cells xenografted in BALB/c-nu/nu mouse assessed as effect on tumor growth at 1.6 mg/kg, iv administered as liposomal conjugate for 14 days; assay type: functional, organism-based; design: dose 1.6 mg/kg
Outline: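 Male BALB/c-nu/nu mice (5 weeks, 15−22 g) with subcutaneous right-subaxillary A549 or DU145 xenografts (3 × 10^6 cells/mouse), grouped by tumor size. Liposomes were made from a lipid film hydrated in water and bath-sonicated 2 h, giving 330 μg/mL conjugate in 17 mM lipid. A single 125 μL intravenous dose (41 μg/mouse) was given on day 0. Tumor size and weight were read every other day for 14 days. n = 5 or 6.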

Nucleic Acid = experiment: Induction of calf thymus DNA cleavage at 10 to 25 nM after 12 h by PAGE analysis; assay type: nucleic-acid assay; details: in the assay text read “208-bp PCR fragment DNA” for “calf thymus DNA”
Outline: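 5′-Texas Red-labeled 208 bp PCR fragments alkylated in 5.0 mM sodium phosphate (pH 7.0) with 10% DMF, room temperature, 12 h. Quenched with calf thymus DNA and heated 95 °C for 5 min under neutral conditions. Recovered DNA in formamide loading dye, heated 95 °C 20 min, then run on 6% denaturing polyacrylamide gel with 6.0 M urea at 1.5 kV, 40 °C.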

A549 [18] = experiment: Downregulation of NP_001027.2 gene expression in human A549 cells at 34 nM after 12 hrs by microarray analysis relative to control; assay type: functional; outline: as §5
A549 [19] = experiment: Downregulation of SUPT3H gene expression in human A549 cells at 34 nM after 12 hrs by microarray analysis relative to control; assay type: functional; outline: as §1
A549 [20] = experiment: Upregulation of BBC3 gene expression in human A549 cells at 34 nM after 12 hrs by microarray analysis relative to control; assay type: functional; outline: as §1
A549 [21] = experiment: Upregulation of HES2 gene expression in human A549 cells at 34 nM after 12 hrs by microarray analysis relative to control; assay type: functional; outline: as §3
A549 [22] = experiment: Upregulation of GADD45A gene expression in human A549 cells at 34 nM after 12 hrs by microarray analysis relative to control; assay type: functional; outline: as §3
A549 [23] = experiment: Downregulation of SMYD3 gene expression in human A549 cells at 34 nM after 12 hrs by microarray analysis relative to control; assay type: functional; outline: as §1
A549 [24] = experiment: Downregulation of DPYD gene expression in human A549 cells at 34 nM after 12 hrs by microarray analysis relative to control; assay type: functional; outline: as §5

Activity (Nucleic Acid) | Compound | Activity (DU-145 [2]) | IC50 [4] [µM] | IC50 (PC-3) [µM] | Activity (DU-145 [7]) | Activity (A549 [8]) | IC50 (SK-N-SH) [µM] | IC50 (A549 [12]) [µM] | Activity (A549 [13]) | IC50 (DU-145 [14]) [µM] | IC50 (K562) [µM] | Activity (A549 [17]) | other results
Active | CC(=O)Nc1cn(C)c(C(=O)Nc2cc(C(=O)Nc3cc(C(=O)NCCC(=O)Nc4cc(C(=O)NCCCC(=O)Nc5cc(C(=O)NCCC(=O)Nc6cn(C)c(C(=O)Nc7ccc8[nH]c(C(=O)N9CC(CCl)c%10c9cc(O)c9ccccc%109)cc8c7)n6)n(C)c5)n(C)c4)n(C)c3)n(C)c2)n1 (racemic) | inactive | 0.0603 | 0.0126 | inactive | inactive | 0.0191 | 0.0257 | inactive | 0.00603 | 0.00912 | inactive | fold change (FC) (A549 [1]): 0.353; fold change (FC) (A549 [3]): 0.283; fold change (FC) (A549 [5]): 7; fold change (FC) (A549 [6]): 0.257; fold change (FC) (A549 [9]): 0.339; fold change (FC) (A549 [10]): 11; fold change (FC) (A549 [11]): 9.4; fold change (FC) (A549 [15]): 0.362; fold change (FC) (A549 [16]): 0.36
Active | CC(=O)Nc1cn(C)c(C(=O)Nc2cn(C)c(C(=O)Nc3cc(C(=O)NCCC(=O)Nc4cc(C(=O)NCCCC(=O)Nc5cn(C)c(C(=O)NCCC(=O)Nc6cn(C)c(C(=O)Nc7ccc8[nH]c(C(=O)N9CC(CCl)c%10c9cc(O)c9ccccc%109)cc8c7)n6)n5)n(C)c4)n(C)c3)n2)n1 (racemic) | inactive | 0.17 | 0.0191 | inactive | inactive | 0.0407 | 0.0339 | inactive | 0.00631 | 0.0115 | inactive | fold change (FC) (A549 [18]): 0.313; fold change (FC) (A549 [19]): 0.231; fold change (FC) (A549 [20]): 8.5; fold change (FC) (A549 [21]): 8.2; fold change (FC) (A549 [22]): 5.9; fold change (FC) (A549 [23]): 0.291; fold change (FC) (A549 [24]): 0.103
